# Assay results published in ChEMBL document CHEMBL1145753, “Identification of a potent and selective 5-HT(6) antagonist: one-step synthesis of (E)-3-(benzenesulfonyl)-2- (methylsulfanyl)pyrido[1,2-a]pyrimidin-4-ylidenamine from 2-(benzenesulfonyl)-3,3-bis(methylsulfanyl)acrylonitrile” (J Med Chem, 2003).
# Columns and labels:
# [1] = target: 5-hydroxytryptamine receptor 6 (Homo sapiens, UniProt P50406); experiment: Binding affinity towards 5-hydroxytryptamine 6 receptor using [3H]- LSD as radioligand
# Sequence of 5-hydroxytryptamine receptor 6 (P50406 whole entry): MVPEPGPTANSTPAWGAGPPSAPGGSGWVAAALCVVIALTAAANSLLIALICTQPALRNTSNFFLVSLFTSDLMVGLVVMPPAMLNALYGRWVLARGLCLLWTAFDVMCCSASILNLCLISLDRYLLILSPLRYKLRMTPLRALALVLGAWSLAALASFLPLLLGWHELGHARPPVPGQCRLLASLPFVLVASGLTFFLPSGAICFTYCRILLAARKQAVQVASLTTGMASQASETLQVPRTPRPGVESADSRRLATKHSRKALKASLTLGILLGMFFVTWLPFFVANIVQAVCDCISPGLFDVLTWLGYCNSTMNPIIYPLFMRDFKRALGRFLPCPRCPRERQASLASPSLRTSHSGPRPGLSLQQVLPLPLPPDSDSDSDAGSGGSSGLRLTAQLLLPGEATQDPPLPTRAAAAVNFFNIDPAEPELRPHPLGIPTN
# In short: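 Membranes from HEK293 cells expressing recombinant human 5-HT6 receptor. Displacement of [3H]LSD binding measured; IC50 derived.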
# Cytochrome P450 2C9 = Cytochrome P450 2C9 (Homo sapiens, UniProt P11712); experiment: Inhibition of recombinant human Cytochrome P450 2C9; format: ADME
# Sequence of Cytochrome P450 2C9 (P11712 whole entry): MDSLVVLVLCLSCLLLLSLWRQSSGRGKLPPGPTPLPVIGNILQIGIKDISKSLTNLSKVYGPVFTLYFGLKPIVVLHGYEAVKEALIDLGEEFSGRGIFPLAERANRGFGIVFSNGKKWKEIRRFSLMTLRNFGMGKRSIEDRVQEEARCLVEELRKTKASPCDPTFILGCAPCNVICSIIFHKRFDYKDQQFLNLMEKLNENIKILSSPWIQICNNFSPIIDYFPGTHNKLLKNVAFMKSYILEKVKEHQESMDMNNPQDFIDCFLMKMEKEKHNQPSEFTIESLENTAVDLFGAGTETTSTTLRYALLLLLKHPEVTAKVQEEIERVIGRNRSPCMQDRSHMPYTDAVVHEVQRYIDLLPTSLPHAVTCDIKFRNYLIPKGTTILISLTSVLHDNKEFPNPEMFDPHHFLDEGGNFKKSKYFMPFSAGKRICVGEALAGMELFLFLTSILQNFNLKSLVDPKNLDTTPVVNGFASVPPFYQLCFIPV
# In short: (§1)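 Recombinant human CYP enzymes with fluorogenic substrates. CYP1A2: 3-cyano-7-ethoxycoumarin deethylation. CYP2C9: 7-methoxy-4-trifluoromethylcoumarin dealkylation. CYP2D6: 3-[2-(N,N-diethyl-N-methylamino)ethyl]-7-methoxy-4-methylcoumarin demethylation. CYP3A4: benzoylresorufin or 7-benzyloxy-4-trifluoromethylcoumarin dealkylation, tested separately. IC50 for metabolism inhibition reported as mean ± SEM (n = 7).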
# Cytochrome P450 3A4 [2] = target: T1, Cytochrome P450 3A4 (Homo sapiens, UniProt P08684); experiment: Inhibition of recombinant human Cytochrome P450 3A4 with BzRes; format: ADME; in short: as §1
# T1 sequence (P08684 whole entry): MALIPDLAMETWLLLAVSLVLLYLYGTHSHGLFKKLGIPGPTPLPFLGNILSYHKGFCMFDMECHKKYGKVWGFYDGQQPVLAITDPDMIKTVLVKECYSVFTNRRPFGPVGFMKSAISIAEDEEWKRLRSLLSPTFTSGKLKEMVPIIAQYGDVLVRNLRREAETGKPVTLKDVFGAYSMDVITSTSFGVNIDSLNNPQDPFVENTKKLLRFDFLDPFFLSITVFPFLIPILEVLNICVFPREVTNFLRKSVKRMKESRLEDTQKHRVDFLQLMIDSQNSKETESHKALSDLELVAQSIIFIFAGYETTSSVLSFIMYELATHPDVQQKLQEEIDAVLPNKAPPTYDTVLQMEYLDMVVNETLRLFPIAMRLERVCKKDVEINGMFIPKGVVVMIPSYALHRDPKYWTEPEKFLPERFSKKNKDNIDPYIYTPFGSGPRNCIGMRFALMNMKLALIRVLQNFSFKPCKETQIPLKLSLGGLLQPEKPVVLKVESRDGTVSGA
# [3] = target: Cytochrome P450 2C19 (Homo sapiens) (UniProt P33261); experiment: Inhibition of recombinant human Cytochrome P450 2C19
# Sequence of Cytochrome P450 2C19 (Homo sapiens) (P33261 whole entry, looked up): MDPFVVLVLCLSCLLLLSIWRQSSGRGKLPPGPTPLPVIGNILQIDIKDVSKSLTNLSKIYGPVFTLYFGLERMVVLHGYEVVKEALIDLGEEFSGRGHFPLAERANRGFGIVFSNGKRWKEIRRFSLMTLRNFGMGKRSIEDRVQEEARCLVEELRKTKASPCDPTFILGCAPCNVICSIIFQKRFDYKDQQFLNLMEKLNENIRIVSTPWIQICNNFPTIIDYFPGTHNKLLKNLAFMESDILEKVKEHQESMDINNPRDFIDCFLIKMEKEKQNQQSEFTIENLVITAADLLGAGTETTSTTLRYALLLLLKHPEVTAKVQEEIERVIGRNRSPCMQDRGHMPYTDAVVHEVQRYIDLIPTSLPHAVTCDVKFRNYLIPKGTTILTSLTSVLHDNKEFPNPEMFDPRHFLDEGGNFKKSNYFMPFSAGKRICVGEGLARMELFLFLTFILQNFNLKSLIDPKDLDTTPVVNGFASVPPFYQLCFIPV
# Cytochrome P450 2D6 = Cytochrome P450 2D6 (Homo sapiens, UniProt P10635); experiment: Inhibition of recombinant human Cytochrome P450 2D6; format: ADME; in short: as §1
# Sequence of Cytochrome P450 2D6 (P10635 whole entry): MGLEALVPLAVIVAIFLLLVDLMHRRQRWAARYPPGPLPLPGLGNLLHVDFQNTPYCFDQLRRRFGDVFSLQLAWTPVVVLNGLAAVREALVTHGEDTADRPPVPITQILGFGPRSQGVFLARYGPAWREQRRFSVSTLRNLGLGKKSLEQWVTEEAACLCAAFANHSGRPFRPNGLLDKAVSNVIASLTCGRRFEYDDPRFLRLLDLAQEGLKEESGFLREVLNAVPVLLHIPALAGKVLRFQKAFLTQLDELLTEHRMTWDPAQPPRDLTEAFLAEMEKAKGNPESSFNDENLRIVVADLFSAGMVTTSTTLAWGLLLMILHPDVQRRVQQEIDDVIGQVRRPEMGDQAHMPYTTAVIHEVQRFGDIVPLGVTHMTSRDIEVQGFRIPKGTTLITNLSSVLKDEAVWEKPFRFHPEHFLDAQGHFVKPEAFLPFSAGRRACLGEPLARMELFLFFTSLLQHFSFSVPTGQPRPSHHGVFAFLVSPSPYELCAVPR
# [4] = Apparent dissociation constant was determined
# In short: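 Human 5-HT6 receptor expressed in HEK293 cells with coexpressed Gα15, read out as 5-HT-stimulated Ca2+ mobilization. 5-HT EC50 was measured without antagonist and with increasing antagonist concentrations. Dose ratio is EC50 with antagonist divided by EC50 for 5-HT alone. Schild plot of log(dose ratio − 1) vs −log[antagonist]. Triplicate points; experiment repeated at least twice.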
# Cytochrome P450 1A2 = target: T2, Cytochrome P450 1A2 (Homo sapiens, UniProt P05177); experiment: Inhibition of recombinant human Cytochrome P450 1A2; format: ADME; in short: as §1
# T2 sequence (P05177 whole entry): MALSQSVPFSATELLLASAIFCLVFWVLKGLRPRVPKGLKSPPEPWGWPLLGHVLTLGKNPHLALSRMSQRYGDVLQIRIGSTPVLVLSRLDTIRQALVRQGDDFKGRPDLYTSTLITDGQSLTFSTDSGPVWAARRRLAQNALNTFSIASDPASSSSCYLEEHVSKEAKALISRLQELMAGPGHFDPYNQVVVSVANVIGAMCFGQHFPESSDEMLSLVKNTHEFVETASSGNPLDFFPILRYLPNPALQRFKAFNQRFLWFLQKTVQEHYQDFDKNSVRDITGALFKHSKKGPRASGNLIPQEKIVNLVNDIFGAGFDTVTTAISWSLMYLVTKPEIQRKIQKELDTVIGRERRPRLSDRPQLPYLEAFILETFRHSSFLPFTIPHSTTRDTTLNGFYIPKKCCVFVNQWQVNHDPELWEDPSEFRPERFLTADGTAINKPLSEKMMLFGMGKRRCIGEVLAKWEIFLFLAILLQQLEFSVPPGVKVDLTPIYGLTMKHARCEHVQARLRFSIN
# Cytochrome P450 3A4 [5] = target: T1, Cytochrome P450 3A4; experiment: Inhibition of recombinant human Cytochrome P450 3A4 with BFC; format: ADME; in short: as §1
SMILES,IC50 [1],further results
CCc1ccn2c(=N)c(S(=O)(=O)c3ccccc3)c(SC)nc2c1,70.1 nM,
N#C/C(=C\Nc1ccccn1)S(=O)(=O)c1ccccc1,524 nM,
CSc1nc2c(Br)cc(C)cn2c(=N)c1S(=O)(=O)c1ccccc1,269 nM,
CSc1nc2c3ccccc3ccn2c(=N)c1S(=O)(=O)c1ccccc1,68.9 nM,
CSc1nc2ccccn2c(=N)c1S(=O)(=O)c1ccccc1,4 nM,IC50 (Cytochrome P450 2C9): 24200 nM; IC50 (Cytochrome P450 3A4 [2]): > 40000 nM; IC50 [3]: 860 nM; IC50 (Cytochrome P450 2D6): > 40000 nM; Kd [4]: 4.7 nM; IC50 (Cytochrome P450 1A2): > 40000 nM; IC50 (Cytochrome P450 3A4 [5]): > 40000 nM
CCCS(=O)(=O)c1c(SC)nc2ccccn2c1=N,3580 nM,
CSc1nc2ccc(F)cn2c(=N)c1S(=O)(=O)c1ccccc1,87.6 nM,
CSc1nc2ccccn2c(=N)c1S(=O)(=O)c1ccc2ccccc2c1,79.2 nM,
CNc1cc(NS(=O)(=O)c2ccc(N)cc2)nc(NC)n1,26.3 nM,
